Activity calls are given as the source filed them. The calls are words filed in the database; no cut-off is given here.
Key:
[1] = molecular target: T1, Polyunsaturated fatty acid 5-lipoxygenase (Mus musculus, UniProt P48999); assay: Inhibition of 5-lipoxygenase in BALB/c mouse BMMC assessed as LTC4 release after 20 mins by enzyme immunoassay
T1 sequence (P48999 whole entry): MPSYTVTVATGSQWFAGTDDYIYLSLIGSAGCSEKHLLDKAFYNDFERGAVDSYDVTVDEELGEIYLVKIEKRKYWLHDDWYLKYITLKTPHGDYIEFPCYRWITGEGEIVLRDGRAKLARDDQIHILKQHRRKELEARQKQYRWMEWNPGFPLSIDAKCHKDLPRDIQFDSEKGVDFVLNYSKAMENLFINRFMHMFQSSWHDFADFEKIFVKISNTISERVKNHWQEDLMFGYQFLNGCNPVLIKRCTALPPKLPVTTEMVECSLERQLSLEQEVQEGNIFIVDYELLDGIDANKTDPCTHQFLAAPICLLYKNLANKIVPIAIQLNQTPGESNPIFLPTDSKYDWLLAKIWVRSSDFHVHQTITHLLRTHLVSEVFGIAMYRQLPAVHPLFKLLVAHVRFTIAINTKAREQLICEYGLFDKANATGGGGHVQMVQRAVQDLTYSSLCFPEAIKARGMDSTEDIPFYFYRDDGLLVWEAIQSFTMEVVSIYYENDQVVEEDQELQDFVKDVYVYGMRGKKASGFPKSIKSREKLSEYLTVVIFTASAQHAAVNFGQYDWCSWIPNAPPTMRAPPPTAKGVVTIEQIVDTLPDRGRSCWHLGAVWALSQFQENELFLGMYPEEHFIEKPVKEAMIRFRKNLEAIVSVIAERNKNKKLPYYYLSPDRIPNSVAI
Outline: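 Bone marrow mast cells from male Balb/c mice, cultured up to 4 weeks in enriched RPMI + 10% FBS + IL-3 (2 ng/mL); >98% purity by toluidine blue staining. Cells at 1×10^6/mL pre-incubated with compound in DMSO (final <0.5%) for 30 min at 37 °C, then stimulated with SCF 100 ng/mL for 20 min. Supernatant LTC4 measured by EIA in triplicate; % reduction calculated.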

Mus musculus [2] = assay: Antiasthamatic activity against ovalbumin-induced airway hyperresponsiveness mouse model assessed as reduction of increase in penh value at 30 mg/kg, po administered 24 hrs after last ovalbumin challenge measured after 24 hrs by plethysmography; format: functional, organism-based; design: dose 30 mg/kg
Outline: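 OVA/alum-sensitized mice (i.p., days 0 and 11) challenged with 1% OVA aerosol, given 30 mg/kg orally. 24 h after final aerosol, whole-body plethysmography was run: PBS aerosol, then methacholine 12.5, 25 and 50 mg/mL for 3 min each, with 5 min recording per step. Peak Penh at each dose expressed as % of basal PBS Penh.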

Mus musculus [3] = assay: Antiasthamatic activity against ovalbumin-induced airway hyperresponsiveness mouse model assessed as reduction of mononuclear cells infiltration at 30 mg/kg, po measured 48 hrs after ovalbumin challenge; format: functional, organism-based; design: dose 30 mg/kg
Outline: (§1)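 Mice sensitized i.p. with OVA/alum on days 0 and 11 and challenged with 1% OVA aerosol on days 19–21 and 25. Oral dosing at 30 mg/kg. Lungs taken 48 h after last challenge, fixed 24 h in 10% neutral-buffered formalin, paraffin-embedded, cut at 4 µm and H&E stained. Peribronchial/perivascular infiltration scored 0–3 blind by two independent investigators.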

Mus musculus [4] = assay: Antiasthamatic activity against ovalbumin-induced airway hyperresponsiveness mouse model assessed as reduction of eosinophils infiltration at 30 mg/kg, po measured 48 hrs after ovalbumin challenge; format: functional, organism-based; design: dose 30 mg/kg; outline: as §1
Mus musculus [5] = assay: Antiasthamatic activity against ovalbumin-induced airway hyperresponsiveness mouse model assessed as reduction of plasma IgE level at 30 mg/kg, po measured 48 hrs after ovalbumin challenge (reference value: 41.82 +/- 10.57 ng/ml); format: functional
Mus musculus [6] = assay: Antiasthamatic activity against ovalbumin-induced airway hyperresponsiveness mouse model assessed as reduction of bronchoalveolar lavage fluid IL-4 level at 30 mg/kg, po measured 48 hrs after ovalbumin challenge; format: functional, Lung
Outline: (§2)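 OVA sensitization i.p. (20 µg OVA with 2 mg aluminum hydroxide in PBS pH 7.4, days 0 and 11), then airway challenge with 1% OVA aerosol for 20 min on days 19, 20, 21 and 25. Compound given orally at 30 mg/kg. BALF collected 48 h after last challenge by three 0.5 mL ice-cold PBS lavages and centrifuged. IL-4, IL-5 and IL-13 measured by mouse ELISA (detection limit 250 pg/mL). n = 5–6 per group, mean ± SEM.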

Mus musculus [7] = assay: Antiasthamatic activity against ovalbumin-induced airway hyperresponsiveness mouse model assessed as reduction of bronchoalveolar lavage fluid IL-5 level at 30 mg/kg, po measured 48 hrs after ovalbumin challenge; format: functional, Lung; outline: as §2
Mus musculus [8] = assay: Antiasthamatic activity against ovalbumin-induced airway hyperresponsiveness mouse model assessed as reduction of bronchoalveolar lavage fluid IL-13 level at 30 mg/kg, po measured 48 hrs after ovalbumin challenge; format: functional, Lung; outline: as §2

`COc1ccc2oc(Nc3ccc(SC)cc3)nc2c1` showed an IC50 [1] of 2.77 µM.
In the case of `CCc1ccc(Nc2nc3cc(C)ccc3o2)cc1`, the IC50 [1] is reported as 0.12 µM, the Activity (Mus musculus [2]) is reported as “Active” and the Activity (Mus musculus [3]) is reported as “Active”. The Activity (Mus musculus [4]) was “Active”, the Activity (Mus musculus [5]) was 19.21 ng/mL and the Activity (Mus musculus [6]) was 198.34 ng/mL. For the same molecule, the Activity (Mus musculus [7]) was 116.92 ng/mL and the Activity (Mus musculus [8]) was 64.3 ng/mL.
In the case of `CCc1ccc(Nc2nc3cc(Cl)ccc3o2)cc1`, the Activity (Mus musculus [2]) is reported as “Active”, the Activity (Mus musculus [3]) is reported as “Active” and the Activity (Mus musculus [4]) is reported as “Active”. The Activity (Mus musculus [5]) was 25.44 ng/mL, the Activity (Mus musculus [6]) was 163.49 ng/mL and the Activity (Mus musculus [7]) was 110.91 ng/mL. It also gave an Activity (Mus musculus [8]) of 71.91 ng/mL.
In the case of `COc1ccc2oc(Nc3ccccc3)nc2c1`, the IC50 [1] is reported as 7.88 µM.
Molecule `CSc1ccc(Nc2nc3cc(C)ccc3o2)cc1` has an IC50 [1] of 7.31 µM.
Molecule `COc1ccc2oc(Nc3ccc(C(C)C)cc3)nc2c1` has an IC50 [1] of 2.64 µM.
For `CCc1ccccc1Nc1nc2cc(C)ccc2o1`, the IC50 [1] was 5.66 µM.
With `COc1cccc(Nc2nc3cc(C)ccc3o2)c1` the IC50 [1] was 6.83 µM.
Work on `COc1ccc2oc(Nc3cccc(Br)c3)nc2c1` yielded an IC50 [1] of 2.03 µM.
In the case of `Cc1ccc2oc(Nc3ccccc3)nc2c1`, the IC50 [1] is reported as 4.6 µM.
Work on `Clc1ccc2oc(Nc3ccccc3)nc2c1` yielded an IC50 [1] of 4.5 µM.

Source: ChEMBL document CHEMBL1268907, “Synthesis and evaluation of benzoxazole derivatives as 5-lipoxygenase inhibitors” (Bioorg Med Chem, 2010)
